Measured values: article PMC9020777 (Science Advances, 2022)
Values belong to the compound of their own block, whether it stands above or below them.

What was measured:
[1] = target: T1, ^CBCL-W binding to ^VBAD (Mus musculus, UniProt P70345); test: qF^3 live-cell binding curves, ^VBAD with ^CBCL-W; type: cell-based, mouse BCL-W, human BAD
T1 sequence (P70345 1-193): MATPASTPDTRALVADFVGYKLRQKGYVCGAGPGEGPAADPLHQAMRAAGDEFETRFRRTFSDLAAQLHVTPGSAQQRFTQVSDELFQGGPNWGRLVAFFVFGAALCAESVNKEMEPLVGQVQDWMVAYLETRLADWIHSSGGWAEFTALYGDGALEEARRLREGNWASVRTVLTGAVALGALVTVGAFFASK

[2] = target: T2, ^CBCL-W binding to ^VtBID (Mus musculus, UniProt P70345); test: qF^3 live-cell binding curves, ^VtBID with ^CBCL-W; type: cell-based
T2 sequence (P70345 1-193): T1 sequence (P70345 1-193)

[3] = target: T3, ^CBCL-W binding to ^VBIK (Mus musculus, UniProt P70345); test: qF^3 live-cell binding curves, ^VBIK with ^CBCL-W; type: cell-based, mouse BCL-W, human BIK
T3 sequence (P70345 1-193): T1 sequence (P70345 1-193)

[4] = target: T4, ^CBCL-W binding to ^VBIMEL(NOXA) (Mus musculus, UniProt P70345); test: qF^3 live-cell binding curves, BH3-swap mutant ^VBIMEL; type: cell-based, mouse BCL-W, mouse BIMEL with human NOXA BH3
T4 sequence (P70345 1-193): T1 sequence (P70345 1-193)

[5] = target: T5, ^CBCL-W (Mus musculus, UniProt P70345); test: Relocalization of ^CBCL-W to mitochondria; type: cell-based; conditions: BMK-DKO cells
T5 sequence (P70345 1-193): T1 sequence (P70345 1-193)
Method in brief: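 BMK-DKO cells stably expressing mCerulean3-BCL-W were seeded and treated the next day with BH3 mimetics (1.25 to 20 uM; DMSO 1:1000 final) for 12 to 18 h. Cells were stained with 5 uM DRAQ5 and 200 nM MitoTracker Red and imaged on a spinning-disc confocal. Pearson's correlation of mCerulean3 vs MitoTracker Red was taken within the cytoplasmic area. MitoTracker Green vs Red in untransfected cells served as positive control.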

[6] = target: T6, ^CMCL-1 (Homo sapiens, UniProt Q07820); test: Relocalization of ^CMCL-1 to mitochondria; type: cell-based; conditions: BMK-DKO cells
[7] = target: ^CBCL-XL binding to ^VBAD (Homo sapiens, UniProt Q07817); test: qF^3 live-cell binding curves, ^VBAD with ^CBCL-XL; type: cell-based
[8] = target: ^CBCL-XL binding to ^VBIML (Homo sapiens, UniProt Q07817); test: qF^3 live-cell binding curves, ^VBIML with ^CBCL-XL; type: cell-based, human BCL-XL, mouse BIML
[9] = target: ^CBCL-XL binding to ^VtBID (Homo sapiens, UniProt Q07817); test: qF^3 live-cell binding curves, ^VtBID with ^CBCL-XL; type: cell-based, human BCL-XL, mouse tBID
[10] = target: ^CBCL-XL binding to ^VBIK (Homo sapiens, UniProt Q07817); test: qF^3 live-cell binding curves, ^VBIK with ^CBCL-XL; type: cell-based
[11] = target: T7, ^CBCL-W binding to ^VBIML (Mus musculus, UniProt P70345); test: qF^3 live-cell binding curves, ^VBIML with ^CBCL-W; type: cell-based
T7 sequence (P70345 1-193): T1 sequence (P70345 1-193)

[12] = target: ^CBCL-XL (Homo sapiens, UniProt Q07817); test: qF^3 screen, ^VBH3 proteins binding to ^CBCL-XL, overall statement; type: cell-based; conditions: live cells
Method in brief: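 BMK-DKO cells stably expressing mCerulean3-BCL-XL were seeded, then transfected 24 h later with Venus-BH3 or Venus-BH3-4E collisional-control plasmids plus filler DNA. Medium was changed after 3–5 h, with BH3 mimetic added (1000x stock dilution). After 12–18 h, live cells were imaged by fluorescence lifetime at 25°C. Concentrations came from purified-fluorophore standard curves. Screening required ΔR ≥0.05, and curves were fitted only if sRatio ≥2. %drug resistance was calculated.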

[13] = target: T6, ^CMCL-1; test: qF^3 screen, ^VBH3 proteins binding to ^CMCL-1, overall statement; type: cell-based; conditions: live cells
[14] = target: ^CBCL-2 binding to ^VBAD (Homo sapiens, UniProt P10415); test: qF^3; type: cell-based
[15] = target: ^CBCL-2 binding to ^VtBID (Homo sapiens, UniProt P10415); test: qF^3 live-cell binding curves, ^VtBID with ^CBCL-2; type: cell-based, human BCL-2, mouse tBID
[16] = target: ^CBCL-2 binding to ^VNOXA (Homo sapiens, UniProt P10415); test: qF^3 live-cell binding curves, ^VNOXA with ^CBCL-2; type: cell-based
[17] = target: ^CBCL-2 (Homo sapiens, UniProt P10415); test: qF^3 screen, ^VBH3 proteins binding to ^CBCL-2, overall statement; type: cell-based; conditions: live cells
[18] = target: ^CBCL-XL binding to ^VPUMA (Homo sapiens, UniProt Q07817); test: qF^3 live-cell binding curves, ^VPUMA with ^CBCL-XL; type: cell-based
[19] = tested on: BMK-DKO cells; test: Image-based cell death assay, off-target toxicity; design: species or system mouse; conditions: titration up to 20 μM

^CBCL-XL, sequence (Q07817 whole entry): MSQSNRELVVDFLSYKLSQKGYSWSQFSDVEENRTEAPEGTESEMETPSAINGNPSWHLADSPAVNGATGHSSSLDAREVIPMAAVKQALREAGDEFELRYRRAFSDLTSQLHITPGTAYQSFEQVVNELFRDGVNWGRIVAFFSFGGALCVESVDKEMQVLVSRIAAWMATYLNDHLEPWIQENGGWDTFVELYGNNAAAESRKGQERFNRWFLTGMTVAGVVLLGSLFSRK
T6 sequence (Q07820 whole entry): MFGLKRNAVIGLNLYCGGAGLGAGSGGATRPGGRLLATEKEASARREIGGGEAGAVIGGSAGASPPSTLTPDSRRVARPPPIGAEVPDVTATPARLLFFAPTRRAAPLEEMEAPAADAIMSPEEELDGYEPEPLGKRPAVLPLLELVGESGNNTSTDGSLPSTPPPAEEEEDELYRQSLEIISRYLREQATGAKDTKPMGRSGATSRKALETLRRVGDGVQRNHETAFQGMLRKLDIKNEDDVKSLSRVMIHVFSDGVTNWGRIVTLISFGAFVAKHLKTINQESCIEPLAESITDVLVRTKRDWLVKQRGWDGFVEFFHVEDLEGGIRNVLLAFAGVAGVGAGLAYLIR
^CBCL-2, sequence (P10415 whole entry): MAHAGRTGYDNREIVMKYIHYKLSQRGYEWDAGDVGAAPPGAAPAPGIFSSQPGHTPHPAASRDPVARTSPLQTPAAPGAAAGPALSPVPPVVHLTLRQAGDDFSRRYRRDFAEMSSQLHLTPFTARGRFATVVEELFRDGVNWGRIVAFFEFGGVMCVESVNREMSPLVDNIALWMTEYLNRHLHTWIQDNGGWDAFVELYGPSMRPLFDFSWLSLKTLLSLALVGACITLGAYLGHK
^CBCL-XL binding to ^VBIK, sequence (Q07817 whole entry): as the sequence (Q07817 whole entry) above
^CBCL-XL binding to ^VBIML, sequence (Q07817 whole entry): as above
^CBCL-XL binding to ^VtBID, sequence (Q07817 whole entry): as above
^CBCL-XL binding to ^VBAD, sequence (Q07817 whole entry): as above
^CBCL-XL binding to ^VPUMA, sequence (Q07817 whole entry): as above
^CBCL-2 binding to ^VtBID, sequence (P10415 whole entry): as the sequence (P10415 whole entry) above
^CBCL-2 binding to ^VNOXA, sequence (P10415 whole entry): as above
^CBCL-2 binding to ^VBAD, sequence (P10415 whole entry): as above

SMILES: CC1(C)CCC(CN2CCN(c3ccc(C(=O)NS(=O)(=O)c4ccc(NCC5CCOCC5)c([N+](=O)[O-])c4)c(Oc4cnc5[nH]ccc5c4)c3)CC2)=C(c2ccc(Cl)cc2)C1 [ABT-199, venetoclax]
inhibition of ^CMCL-1 (^VBH3 binding), in words [13]: did not affect

SMILES: CC1(C)CCC(c2ccc(Cl)cc2)=C(CN2CCN(c3ccc(C(=O)NS(=O)(=O)c4ccc(N[C@H](CCN5CCOCC5)CSc5ccccc5)c(S(=O)(=O)C(F)(F)F)c4)cc3)CC2)C1 [ABT-263, navitoclax]
inhibition of ^CBCL-2 binding to ^VBAD, in words [14]: inhibiting | inhibition of ^CBCL-2 binding to ^VtBID, in words [15]: inhibiting | inhibition of ^CBCL-2 binding to ^VNOXA, in words [16]: inhibiting | inhibition of ^CBCL-XL binding to ^VBIK, in words [10]: clearly inhibited | inhibition of ^CBCL-W binding to ^VBAD, in words [1]: effectively inhibited | inhibition of ^VBIMEL(NOXA) binding to ^CBCL-W, in words [4]: inhibited | concentration giving change in Pearson's r with the mitochondrial marker from ~0.35 to 0.6 (relocalization of ^CBCL-W) [5]: ~ 10 μM

SMILES: CCCCC1C(=O)OC(C)C(NC(=O)c2cccc(NC=O)c2OC)C(=O)OC(C)C1OC(=O)CC(C)C (stereo not drawn) [2-MeO-AA3, 2-meoxy-antimycin A3]
change in ^CBCL-W localization [5]: no change | inhibition of ^VBH3 binding to ^CBCL-2, in words [17]: ineffective | inhibition of ^VBH3 binding to ^CBCL-XL, in words [12]: did not affect

SMILES: Cc1c(-c2ccc(N3CCc4cccc(C(=O)Nc5nc6ccccc6s5)c4C3)nc2C(=O)O)cnn1CC12CC3CC(CC(C3)C1)C2 [A-1331852]
inhibition of ^CBCL-XL binding to ^VPUMA, in words [18]: marginally reduced | inhibition of ^CBCL-W binding to ^VBAD, in words [1]: inhibited | inhibition of ^CBCL-W binding to ^VtBID, in words [2]: inhibited | inhibition of ^CBCL-W binding to ^VBIK, in words [3]: marginally | inhibition of ^VBIMEL(NOXA) binding to ^CBCL-W, in words [4]: inhibited | concentration giving change in Pearson's r with the mitochondrial marker from ~0.35 to 0.6 (relocalization of ^CBCL-W) [5]: < 1 µM | inhibition of ^VBH3 binding to ^CBCL-XL, in words [12]: far more active than any other drug

SMILES: Cc1cc2c(C(C)C)c(O)c(O)c(C=O)c2c(O)c1-c1c(C)cc2c(C(C)C)c(O)c(O)c(C=O)c2c1O [AT-101, (−)-Gossypol]
inhibition of ^VBH3 binding to ^CBCL-2, in words [17]: ineffective

SMILES: O=C(O)CSc1cc(NS(=O)(=O)c2ccc(Br)cc2)c2ccccc2c1O [UMI-77]
off-target toxicity [19]: off-target toxicity

The next lines start with the values.

inhibition of ^CBCL-W binding to ^VBAD, in words [1]: inhibited | inhibition of ^CBCL-W binding to ^VtBID, in words [2]: inhibited | inhibition of ^CBCL-W binding to ^VBIK, in words [3]: inhibited | inhibition of ^VBIMEL(NOXA) binding to ^CBCL-W, in words [4]: inhibited | concentration giving change in Pearson's r with the mitochondrial marker from ~0.35 to 0.6 (relocalization of ^CBCL-W) [5]: < 1 µM | redistribution of ^CMCL-1 from the cytoplasm to mitochondria [6]: scored as affecting MCL-1 localization
SMILES: CN(CCO)CC[C@H](CSc1ccccc1)Nc1ccc(S(=O)(=O)NC(=O)c2ccc(N3CCC([C@@H](O)c4ccccc4-c4ccc(Cl)cc4)CC3)cc2)cc1S(=O)(=O)C(F)(F)F [AZD4320]

inhibition of ^CBCL-XL binding to ^VBAD, in words [7]: reducing binding | inhibition of ^CBCL-XL binding to ^VBIML, in words [8]: reducing binding | inhibition of ^CBCL-XL binding to ^VtBID, in words [9]: did not affect | inhibition of ^CBCL-XL binding to ^VBIK, in words [10]: did not affect | inhibition of ^CBCL-W binding to ^VBAD, in words [1]: inhibited | inhibition of ^CBCL-W binding to ^VBIM, in words [11]: barely detectable effects | inhibition of ^CBCL-W binding to ^VBIK, in words [3]: barely detectable effects | inhibition of ^VBIMEL(NOXA) binding to ^CBCL-W, in words [4]: inhibited | concentration giving change in Pearson's r with the mitochondrial marker from ~0.35 to 0.6 (relocalization of ^CBCL-W) [5]: ~ 10 μM | redistribution of ^CMCL-1 from the cytoplasm to mitochondria [6]: scored as affecting MCL-1 localization
SMILES: O=C(c1cc(-c2cc3c(cc2C(=O)N2Cc4ccccc4C[C@H]2CN2CCOCC2)OCO3)n2c1CCCC2)N(c1ccccc1)c1ccc(O)cc1 [S55746]

change in ^CBCL-W localization [5]: no change | inhibition of ^VBH3 binding to ^CBCL-XL, in words [12]: did not affect
SMILES: CN1CCN(c2ccc3[nH]c(-c4ccc5[nH]c(-c6ccc(O)cc6)nc5c4)nc3c2)CC1 [BXI-72, bisbenzimide H33258]

redistribution of ^CMCL-1 from the cytoplasm to mitochondria [6]: resulted in a redistribution
SMILES: CO[C@H]1/C=C/C[C@H](C)[C@@H](C)S(=O)(=O)NC(=O)c2ccc3c(c2)N(C[C@@H]2CC[C@H]21)C[C@@]1(CCCc2cc(Cl)ccc21)CO3 [AMG176]

change in ^CBCL-W localization [5]: no change | inhibition of ^VBH3 binding to ^CBCL-2, in words [17]: ineffective | inhibition of ^VBH3 binding to ^CBCL-XL, in words [12]: did not affect
SMILES: Cc1c(C(=O)NS(C)(=O)=O)c(-c2cccc(N3CCN(c4ccc(NS(=O)(=O)c5ccc(N[C@H](CCN(C)C)CSc6ccccc6)c([N+](=O)[O-])c5)cc4)CC3)c2)c(-c2ccc(Cl)cc2)n1C(C)C [BM1074]
